B1: Osa-1-4 twister ribozyme (parent)
chain: CCGCCUAACACUGCCAAUGCCGGUCCCAAGCCCGGAUAAAAGUGGAGGGGGCGG

This series covers variants of B1. As to the kind of experiment: self-cleavage, relative activity (ratio to wild type); higher = more cleavage; co-transcriptional. An outline of the steps: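 In vitro transcription at 37 °C for 2 h allowed the twister ribozyme to cleave itself as it was made. Its 54-nucleotide Oryza sativa template had been synthesised with 97 % wild-type base and 1 % of each other base at the 48 positions downstream of the cleavage site. A template-switching oligonucleotide was used for reverse transcription, followed by PCR amplification and deep sequencing. Whether reads carried upstream sequence set the cleavage status, and relative activity is the fraction cleaved normalised to wild type.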
As for CCGCCUAACACUGCCAAUGCCGGUCCCAAGCCCCGAUAAAAGUGGCGGGGGCGG [A46C G34C], the self-cleavage stood at 0.05.
Under CCGCCUAACACUGCCAAUGCCGGUCCCAAGCCCUGAUAAAAGUGGCGGGGGCGG [A46C G34U] stands 0.04; under CCGCCUAACACUGCCAAUGCCGGUCCCAAGCCCAGAUAAAAGUGGCGGGGGCGG [A46C G34A], 0.06; under CCGCCUAACACUGCCAAUGCCCGUCCCAAGCCCGGAUAAAAGUGGCGGGGGCGG [A46C G22C], 0.03.
As for CCGCCUAACACUGCCAAUGCCAGUCCCAAGCCCGGAUAAAAGUGGCGGGGGCGG [A46C G22A], the self-cleavage turned out to be 0.06.
With CCGCCUAACACUGCCAAUGCCUGUCCCAAGCCCGGAUAAAAGUGGCGGGGGCGG [A46C G22U], the self-cleavage turned out to be 0.04.
With CCGCCUAACACUGCCAAUGCCGGUCCCAAGCCCGGAUAAAAGUGGCGGCGGCGG [A46C G49C] the figure was 0.03.
Consider CCGCCUAACACUGCCAAUGCCGGUCCCAAGCCCGGAUAAAAGUGGCGGAGGCGG [A46C G49A], for which the self-cleavage was 0.04.
Turning to CCGCCUAACACUGCCAAUGCCGGUCCCAAGCCCGGAUAAAAGUGGCGGUGGCGG [A46C G49U], the self-cleavage is 0.04.
Under CCGCCUAACACAGCCAAUGCCGGUCCCAAGCCCGGAUAAAAGUGGCGGGGGCGG [A46C U12A] stands 0.05.
With CCGCCUAACACCGCCAAUGCCGGUCCCAAGCCCGGAUAAAAGUGGCGGGGGCGG [A46C U12C] the figure was 0.04.
As for CCGCCUAACACGGCCAAUGCCGGUCCCAAGCCCGGAUAAAAGUGGCGGGGGCGG [A46C U12G], the self-cleavage is 0.03.
With CCGCCUAACACUGCCAAUGCCGGUCCUAAGCCCGGAUAAAAGUGGGGGGGGCGG [A46G C27U] the figure was 0.04; with CCGCCUAACACUGCCAAUGCCGGUCCAAAGCCCGGAUAAAAGUGGGGGGGGCGG [A46G C27A], 0.05; with CCGCCUAACACUGCCAAUGCCGGUCCGAAGCCCGGAUAAAAGUGGGGGGGGCGG [A46G C27G], 0.04.
With CCGCCUAACACUGCCAAUGCCGGUCACAAGCCCGGAUAAAAGUGGGGGGGGCGG [A46G C26A] the figure was 0.03; with CCGCCUAACACUGCCAAUGCCGGUCUCAAGCCCGGAUAAAAGUGGGGGGGGCGG [A46G C26U], 0.04.
CCGCCUAACACUGCCAAUGCCGGUCGCAAGCCCGGAUAAAAGUGGGGGGGGCGG [A46G C26G]: the self-cleavage came to 0.02.
For CCGCCUAACACUGCCAAUGCCGGUCCCAAGCCCGGAUAAAAGUGGCGGGGUCGG [A46C G51U], the self-cleavage is 0.05.
Consider CCGCCUAACACUGCCAAUGCCGGUCCCAAGCCCGGAUAAAAGUGGCGGGGACGG [A46C G51A], for which the self-cleavage turned out to be 0.07.
For CCGCCUAACACUGCCAAUGCCGGUCCCAAGCCCGGAUAAAAGUGGCGGGGCCGG [A46C G51C], the self-cleavage worked out at 0.04.
With CCGCCUAACACUGCCAAUGCCGGUCCCAAGCCCGGAUAAAAGUUGCGGGGGCGG [A46C G44U] the figure was 0.06.
Consider CCGCCUAACACUGCCAAUGCCGGUCCCAAGCCCGGAUAAAAGUAGCGGGGGCGG [A46C G44A], for which the self-cleavage turned out to be 0.05.
As for CCGCCUAACACUGCCAAUGCCGGUCCCAAGCCCGGAUAAAAGUCGCGGGGGCGG [A46C G44C], the self-cleavage was found to be 0.06.
CCGCCUAACACUGCCAAUGCCGGUCCCAAGCCCGGAUAAAAGUGGCAGGGGCGG [A46C G47A]: the self-cleavage came out at 0.04.
Take CCGCCUAACACUGCCAAUGCCGGUCCCAAGCCCGGAUAAAAGUGGCCGGGGCGG [A46C G47C]: the self-cleavage was 0.02.
Consider CCGCCUAACACUGCCAAUGCCGGUCCCAAGCCCGGAUAAAAGUGGCUGGGGCGG [A46C G47U], for which the self-cleavage is 0.04.
Take CCGCCUAACACUGCCAAUGCCGGUACCAAGCCCGGAUAAAAGUGGGGGGGGCGG [A46G C25A]: the self-cleavage turned out to be 0.02.
In the case of CCGCCUAACACUGCCAAUGCCGGUUCCAAGCCCGGAUAAAAGUGGGGGGGGCGG [A46G C25U], the self-cleavage amounted to 0.05.
As for CCGCCUAACACUGCCAAUGCCGGUGCCAAGCCCGGAUAAAAGUGGGGGGGGCGG [A46G C25G], the self-cleavage turned out to be 0.02.
On to CCGCCUAACACUGCCAAUGCCGGACCCAAGCCCGGAUAAAAGUGGCGGGGGCGG [A46C U24A], for which the self-cleavage is 0.02.
As for CCGCCUAACACUGCCAAUGCCGGCCCCAAGCCCGGAUAAAAGUGGCGGGGGCGG [A46C U24C], the self-cleavage was 0.04.
With CCGCCUAACACUGCCAAUGCCGGGCCCAAGCCCGGAUAAAAGUGGCGGGGGCGG [A46C U24G] the figure was 0.01; with CCGCCUAACACUGCUAAUGCCGGUCCCAAGCCCGGAUAAAAGUGGGGGGGGCGG [A46G C15U], 0.04; with CCGCCUAACACUGCAAAUGCCGGUCCCAAGCCCGGAUAAAAGUGGGGGGGGCGG [A46G C15A], 0.06.
Under CCGCCUAACACUGCGAAUGCCGGUCCCAAGCCCGGAUAAAAGUGGGGGGGGCGG [A46G C15G] stands 0.04.
With CCGCCUAACACUGCCAAUGCCGGUCCCAAGCCCGGAUAAAAGAGGCGGGGGCGG [A46C U43A] the figure was 0.06.
As for CCGCCUAACACUGCCAAUGCCGGUCCCAAGCCCGGAUAAAAGGGGCGGGGGCGG [A46C U43G], the self-cleavage turned out to be 0.05.
On to CCGCCUAACACUGCCAAUGCCGGUCCCAAGCCCGGAUAAAAGCGGCGGGGGCGG [A46C U43C], for which the self-cleavage turned out to be 0.05.
Take CCGCCUAACACUGCCAAUGCCGGUCCCAACCCCGGAUAAAAGUGGCGGGGGCGG [A46C G30C]: the self-cleavage amounted to 0.02.
For CCGCCUAACACUGCCAAUGCCGGUCCCAAUCCCGGAUAAAAGUGGCGGGGGCGG [A46C G30U], the self-cleavage was found to be 0.02.
In the case of CCGCCUAACACUGCCAAUGCCGGUCCCAAACCCGGAUAAAAGUGGCGGGGGCGG [A46C G30A], the self-cleavage amounted to 0.01.
With CCGCCUAACACUGCCAAUGCCGGUCCCAAGCCCGGAUAAAAGUGGCGGGGGCCG [A46C G53C] the figure was 0.04; with CCGCCUAACACUGCCAAUGCCGGUCCCAAGCCCGGAUAAAAGUGGCGGGGGCUG [A46C G53U], 0.08.
As for CCGCCUAACACUGCCAAUGCCGGUCCCAAGCCCGGAUAAAAGUGGCGGGGGCAG [A46C G53A], the self-cleavage was determined as 0.07.
CCGCCUAACACUGCCAAUGCUGGUCCCAAGCCCGGAUAAAAGUGGGGGGGGCGG [A46G C21U]: the self-cleavage worked out at 0.09.
With CCGCCUAACACUGCCAAUGCGGGUCCCAAGCCCGGAUAAAAGUGGGGGGGGCGG [A46G C21G] the figure was 0.02; with CCGCCUAACACUGCCAAUGCAGGUCCCAAGCCCGGAUAAAAGUGGGGGGGGCGG [A46G C21A], 0.07.

The values are drawn from the RNAGym collection of RNA variant scans (doi:10.1002/anie.201605470).
